Measured values published in ChEMBL document CHEMBL1127411, “Chemical and biological evaluation of hydrolysis products of cyclophosphamide” (J Med Chem, 1994).
Activity calls are given as the source filed them. No cut-off for these calls is given here.

Legend:
[1] = The half life at a physiological pH
[2] = Lethal dose was evaluated after single intraperitoneal injection in mice; assay type: toxicity, organism-based; settings: mouse, in vivo, ip
Procedure, shortened: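 Male CD2F1 mice, 6–8 weeks old, two per dose group, single ip injection. Observed 28 days for lethality and clinical signs of toxicity; approximate LD₅₀ estimated from deaths.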

[3] = The half life at a pH 1.2; settings: buffer
[4] = Antitumor efficacy evaluated after single dose of 316 mg/kg; NE = No effect; assay type: functional, organism-based; design: dose 316 mg/kg
Procedure, shortened: (§1)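 Male CD2F1 mice, six per group, inoculated ip with 10⁶ freshly harvested P388 cells in 0.2 mL phosphate-buffered saline. Test substance given ip either once on day 1 or daily on days 1–4; controls received solvent. Median survival time recorded per group; increase of life span expressed as percentage of control.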

[5] = Antitumor efficacy evaluated after fractionated dose of 4*100 mg/kg; NE = No effect; assay type: functional, organism-based; procedure, shortened: as §1
[6] = Antitumor efficacy evaluated after single intraperitoneal dose of 215 mg/kg; NE = No effect; assay type: functional, organism-based; design: dose 215 mg/kg; procedure, shortened: as §1
[7] = Antitumor efficacy evaluated after single intraperitoneal dose of 68.1 mg/kg on consecutive days; NE = No effect; assay type: functional, organism-based; design: dose 68.1 mg/kg; procedure, shortened: as §1

| SMILES | half-life [1] [h] | LD50 [2] [mg/kg] | half-life [3] [h] | Efficacy [4] | Efficacy [5] | Efficacy [6] | Efficacy [7] |
| --- | --- | --- | --- | --- | --- | --- | --- |
| O=P1(N(CCCl)CCCl)NCCCO1 (stereo not given) [CYCLOPHOSPHAMIDE ANHYDROUS] | 158 | 620 | 33.6 |  |  |  |  |
| NCCCOP(=O)(O)O |  | 1000 |  |  |  |  |  |
| O=P1(O)OCCCNCCN1CCCl |  | 1000 |  | inactive | inactive |  |  |
| O=P(O)(O)OCCCNCCNCCCl |  | 700 |  |  |  | inactive | inactive |
